“Also recorded” adds a separate entry of the source.
Experiments:
[1] = system: axenic L. mexicana amastigotes; test: Secondary dose response screen against axenic amastigotes; type: cell-based, Leishmania mexicana; conditions: 50 µM to 0.21 µM, 24 h + 24 h alamarBlue, 33 °C
[2] = system: L. mexicana axenic amastigotes; test: Primary screen against axenic amastigotes, single concentration; type: cell-based, Leishmania mexicana; conditions: 50 μM, in duplicate, inhibition of amastigote proliferation
Summary of the method: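 Run in a 96-well format against mammalian-stage L. mexicana axenic amastigotes. Each test compound was tested at a single 50 μM in duplicate, with inhibition of amastigote proliferation as the read-out. Amphotericin B served as positive control, and plate robustness was judged by Z′ factor.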

RAW 267.4 macrophages = test: Cytotoxicity screening against RAW267.4 macrophages; type: cell-based, Mus musculus
Summary of the method: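 Only compounds retained after the axenic amastigote dose-response screen were tested. Host RAW 267.4 macrophages were used. […] Selectivity index is macrophage ED50 divided by axenic amastigote ED50.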

[3] = system: L. mexicana amastigotes within macrophage host (RAW 267.4); test: Infected cell assay: screening against infected macrophages; type: cell-based, Leishmania mexicana; conditions: 24 h

Row | Structure (SMILES) | % inhibition Primary screen [2] | further results
1 | CC1(C)CC[C@]2(CO)CC[C@]3(C)C(=CC[C@@H]4[C@@]5(C)CC[C@@H]6O[C@H]([C@H](O)[C@@H](O)[C@@H](O)CO)OC[C@@]6(C)[C@@H]5CC[C@]43C)[C@@H]2C1 [IVL-80, Anemoclemoside A2] | – | AMA ED50 - effective dose to kill 50% of axenic L. mexicana amastigotes [1]: >50 µM
2 | CC1(C)CC[C@]2(C(=O)O)CC[C@]3(C)C(=CC[C@@H]4[C@@]5(C)CC[C@H](O)[C@@](C)(CO)[C@@H]5CC[C@]43C)[C@@H]2C1 [IVL-7, hederagenin] | < 95% | –
3 | CC1(C)CC[C@]2(C(=O)O)CC[C@]3(C)C(=CC[C@@H]4[C@@]5(C)CC[C@H](OC(=O)CCC(=O)O)[C@@](C)(COC(=O)CCC(=O)O)[C@@H]5CC[C@]43C)[C@@H]2C1 [IVL-1, hederagenin disuccinate] | – | SI - selectivity index, RAW ED50/AMA ED50 (RAW 267.4 macrophages; RAW 267.4 macrophages versus axenic L. mexicana amastigotes): > 43.5; RAW ED50 - effective dose to kill 50% of host macrophage (RAW 267.4) (RAW 267.4 macrophages; toxicity study, 100 µM to 0.41 µM, 24 h): >100 µM; InMAC ED50 - effective dose to kill 50% of amastigotes within macrophage host (RAW 267.4) [3]: not active
4 | C[C@@H]1O[C@@H](O[C@H]2[C@H](O)[C@@H](O)[C@H](OC[C@H]3O[C@@H](OC(=O)[C@]45CCC(C)(C)C[C@H]4C4=CC[C@@H]6[C@@]7(C)CC[C@H](O[C@@H]8OC[C@H](O)[C@H](O)[C@H]8O)[C@@](C)(CO)[C@@H]7CC[C@@]6(C)[C@]4(C)CC5)[C@H](O)[C@@H](O)[C@@H]3O)O[C@@H]2CO)[C@H](O)[C@H](O)[C@H]1O [IVL-15, hederacoside D] | inactive | –
5 | CC1(C)CC[C@]2(C(=O)O)CC[C@]3(C)C(=CC[C@@H]4[C@@]5(C)CC[C@H](O)C(C)(C)[C@@H]5CC[C@]43C)[C@@H]2C1 [IVL-8, Oleanolic acid] | fell below the threshold; also recorded: deselected | –
6 | CC1(C)CC[C@]2(C(=O)O)CC[C@]3(C)C(=CCC4[C@@]5(C)CC[C@H](O[C@@H]6O[C@H](CO)[C@@H](O)[C@H](O)[C@H]6O[C@@H]6O[C@H](CO)[C@@H](O)[C@H](O)[C@H]6O)[C@@](C)(CO)C5CC[C@]43C)[C@@H]2C1 (some centres unmarked) [IVL-14, hederoside F] | fell below the threshold; also recorded: did not reach this cut-off | –

Reference: publication PMC7651632 (RSC Medicinal Chemistry, 2020)
